We go through nine compounds from ChEMBL document CHEMBL1157245, “Bromophenols coupled with methyl gamma-ureidobutyrate and bromophenol sulfates from the red alga Rhodomela confervoides” (J Nat Prod, 2006).

Common to all, as to format: functional, cell-based
The subject of assay [1] is BGC-823. Description: Cytotoxicity against human BGC823 cells after 96 hrs by MTT assay. Particulars: BGC-823, 96 h. In short, it runs like this: (§1)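 Cell lines from ATCC, grown in RPMI 1640 with 10% FBS plus penicillin/streptomycin at 37 °C, 5% CO2. Seeded at 1200 cells/well; compounds added 24 h later at five concentrations from DMSO stocks (final DMSO 0.1%), triplicate wells.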

Assay [2] has as its system A2780. Kind of assay: Cytotoxicity against human A2780 cells after 96 hrs by MTT assay. Particulars: A2780, 96 h. The method in brief:
as §1

In assay [3] the test system is HCT-8. Kind of assay: Cytotoxicity against human HCT8 cells after 96 hrs by MTT assay. The following applies: HCT-8, 96 h. The method in brief: as §1
Assay [4] relates to A549. Kind of assay: Cytotoxicity against human A549 cells after 96 hrs by MTT assay. Particulars: A549, 96 h. In short, it runs like this:
as §1

Assay [5] has as its system Bel-7402. Description: Cytotoxicity against human BEL-7402 cells after 96 hrs by MTT assay. Particulars: Bel-7402, 96 h. In short, it runs like this: as §1

Structures are written as SMILES. A value given as a limit tells only on which side of the number the result lay.

For the compound `COC(=O)CCCNC(=O)N(Cc1cc(O)c(O)c(Br)c1Br)Cc1cc(O)c(O)c(Br)c1Cc1cc(O)c(O)c(Br)c1Br`, the IC50 in assay [1], in assay [2], in assay [3], in assay [4] and in assay [5] was more than 10 µg/mL throughout.
Consider `COC(=O)CCCNC(=O)NCc1cc(O)c(O)c(Br)c1Br`, for which the IC50 in assay [1], in assay [2], in assay [3], in assay [4] and in assay [5] was more than 10 µg/mL each time.
With `O=S(=O)(O)OCCc1cc(O)c(O)c(Br)c1Cc1cc(O)c(O)c(Br)c1Br`, the IC50 in assay [1] was 15.1 µM; in assay [2], more than 16.9 µM; in assay [3] it was 12.1 µM; in assay [4] it was 14.5 µM; in assay [5] it was 13.5 µM.
The matching figures for `COC(=O)CCCNC(=O)NCc1cc(O)c(O)c(Br)c1Cc1cc(O)c(O)c(Br)c1Br`: more than 10 µg/mL, more than 10 µg/mL, more than 10 µg/mL, more than 10 µg/mL and more than 10 µg/mL.
In the same order, the values of `O=S(=O)(O)OCCc1cc(O)c(O)c(Br)c1` are 19.1 µM, 20.8 µM, 18.8 µM, 18.5 µM and 20.4 µM.
The matching figures for `O=S(=O)(O)OCCc1cc(O)c(O)c(Br)c1Br`: 14 µM, 9.4 µM, 14.6 µM, 14.7 µM and 14.8 µM.
In the case of `OCCc1cc(O)c(O)c(Br)c1Br`, the IC50 in assay [1] worked out at 20.2 µM; in assay [2], 19.9 µM; in assay [3], 15.4 µM; in assay [4] it was 19.7 µM; in assay [5] it was 19.4 µM.
The matching figures for `COC(=O)CCCN(Cc1cc(O)c(O)c(Br)c1Br)C(=O)NCc1cc(O)c(O)c(Br)c1Br`: more than 10 µg/mL, more than 10 µg/mL, more than 10 µg/mL, more than 10 µg/mL and more than 10 µg/mL.
In the same order, the values of `O=c1[nH]cc(F)c(=O)[nH]1` [FLUOROURACIL] are 5.4 µM, 5 µM, 4.2 µM, 1.4 µM and 4.2 µM.
